Experimental data from ChEMBL document CHEMBL1156669, “Aldehyde dehydrogenase inhibitors: alpha,beta-acetylenic N-substituted aminothiolesters are reversible growth inhibitors of normal epithelial but irreversible apoptogens for cancer epithelial cells from human prostate in culture” (Eur J Med Chem, 2008).
One block for each compound: values may come before it. Calls of active or inactive are those of the source. The rule behind the calls is not given here.

Experiments:
DU-145 [1] = assay: Growth inhibition of human DU145 cells administered after 3 days; format: functional, cell-based; conditions: DU-145, 72 h
Summary of the method: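 DU145 in RPMI 1640 with 10% FCS; 1 × 10⁵ cells per well in 24-well plates, compound added 4 h after seeding. After 3 days the adherent sheet was washed twice with PBS and harvested in 0.14 M NaOH, and protein content measured. IC50 is the mean of three experiments.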

[2] = Growth inhibition of rat JM2 cells; format: functional, cell-based
RH7777 = assay: Growth inhibition of RH7777 cells; format: functional, cell-based; conditions: Rattus norvegicus
MRC5 = assay: Growth inhibition of human MRC5 cells; format: cell-based
[3] = Growth inhibition of HPEN cells administered after 3 days; format: cell-based; conditions: Homo sapiens, 72 h
Summary of the method: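 HPENC in PrEGM with supplement and 10% FCS; 1 × 10⁵ cells per well in 24-well plates, compound added 4 h after seeding once adhered. After 3 days, growth read as protein content. IC50 is the mean of three experiments.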

[4] = Growth inhibition of human androgen-sensitive MOP cells after 3 days; format: functional; conditions: 72 h
Summary of the method: (§1)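 MOP (androgen-sensitive, LNCaP grown long-term in steroid-deprived medium) and ME (from regrown MOP xenografts under androgen) in RPMI 1640 with 5% charcoal-treated FCS. Seeded 1 × 10⁵ cells per well in 24-well plates, compound added at 4 h, cell count by Coulter counter after 3 days. IC50 is the mean of three experiments.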

[5] = Growth inhibition of human androgen-resistant ME cells after 3 days; format: functional; conditions: 72 h; summary of the method: as §1
DU-145 [6] = assay: Growth inhibition of human DU145 cells at 2 uM after 3 days; format: functional; conditions: DU-145, 72 h
Summary of the method: (§2)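 Cells seeded at 1 × 10⁵ per well in 24-well plates; compound added 4 h post-seeding and left for 3 days. Growth inhibition measured as protein content relative to control. HPENC values are means of three experiments in duplicate; DU145 values are means of five experiments in duplicate.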

DU-145 [7] = assay: Growth inhibition of human DU145 cells at 5 uM after 3 days; format: functional; conditions: DU-145, 72 h; summary of the method: as §2
DU-145 [8] = assay: Growth inhibition of human DU145 cells at 10 uM after 3 days; format: functional; conditions: DU-145, 72 h; summary of the method: as §2
[9] = Growth inhibition of HPEN cells at 2 uM after 3 days; format: cell-based; conditions: human; summary of the method: as §2
[10] = Growth inhibition of HPEN cells at 5 uM after 3 days; format: cell-based; conditions: human; summary of the method: as §2
[11] = Growth inhibition of HPEN cells at 10 uM after 3 days; format: cell-based; conditions: human; summary of the method: as §2
DU-145 [12] = assay: Reversal of growth inhibition in human DU145 cells assessed as increase in cell number at 10 uM after 8 days; format: functional
Summary of the method: (§3)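 Cells seeded in six wells and treated from 4 h after seeding. Two wells were left in the original drug-containing medium for a further 5 days. Growth measured on day 8 as protein content of adherent cells and expressed as the day 8/day 3 ratio. EtOH vehicle controls were handled identically. Two experiments in duplicate.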

DU-145 [13] = assay: Reversal of growth inhibition in human DU145 cells assessed as increase in cell number at 10 uM on day 3 replaced with fresh medium without drug and measured after 8 days; format: functional
Summary of the method: (§4)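 Cells were treated for 3 days. The medium was then aspirated, the sheet washed with PBS and fresh drug-free medium added, followed by 5 more days of culture. Growth measured on day 8 as adherent-cell protein and expressed relative to the day-3 protein content of parallel wells. Two experiments in duplicate.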

[14] = Reversal of growth inhibition in HPEN cells assessed as increase in cell number at 10 uM after 8 days; format: cell-based; conditions: human, 192 h; summary of the method: as §3
[15] = Reversal of growth inhibition in HPEN cells assessed as increase in cell number at 10 uM on day 3 replaced with fresh medium without drug and measured after 8 days; format: cell-based; conditions: human, 192 h; summary of the method: as §4
DU-145 [16] = assay: Increase in superoxide anion level in human DU145 cells at 10 uM after 3 days by flow cytometry; format: functional, cell-based
[17] = target: T1, Aldehyde dehydrogenase 1A1 (Homo sapiens) (UniProt P00352); assay: Inhibition of ALDH1 in human DU145 cells at 2.5 uM after 3 days; format: cell-based; conditions: DU-145
T1 sequence (whole entry): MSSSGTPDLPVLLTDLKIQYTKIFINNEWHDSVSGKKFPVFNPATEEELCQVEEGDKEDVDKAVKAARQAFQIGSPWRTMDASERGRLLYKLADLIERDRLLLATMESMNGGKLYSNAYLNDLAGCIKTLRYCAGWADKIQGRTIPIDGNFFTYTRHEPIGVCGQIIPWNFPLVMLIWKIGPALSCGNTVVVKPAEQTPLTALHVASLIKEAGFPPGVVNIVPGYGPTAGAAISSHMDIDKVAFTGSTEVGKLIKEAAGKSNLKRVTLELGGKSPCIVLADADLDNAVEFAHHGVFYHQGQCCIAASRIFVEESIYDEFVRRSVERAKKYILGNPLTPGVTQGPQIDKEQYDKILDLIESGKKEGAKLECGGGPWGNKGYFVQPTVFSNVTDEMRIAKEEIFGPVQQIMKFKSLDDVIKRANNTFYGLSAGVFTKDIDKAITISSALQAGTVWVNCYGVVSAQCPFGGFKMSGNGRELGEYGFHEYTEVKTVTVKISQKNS
Summary of the method: (§5)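 DU145 treated for 3 days, trypsinised, washed in PBS and lysed in 60 mM sodium phosphate pH 7 with 1% Triton X-100 and 1 mM EDTA, 30 min at 4 °C; lysate spun at 48,000g for 30 min. ALDH1: supernatant in phosphate pH 8.5, 1 mM EDTA, 100 mM KCl, 2.35 mM NAD, propanal substrate. ALDH3: 5 mM benzaldehyde, 2.5 mM NADP, 1 mM pyrazole. Two experiments in duplicate.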

[18] = target: T1, Aldehyde dehydrogenase 1A1 (Homo sapiens); assay: Inhibition of ALDH1 in human DU145 cells at 5 uM after 3 days; format: cell-based; conditions: DU-145; summary of the method: as §5
[19] = target: T1, Aldehyde dehydrogenase 1A1 (Homo sapiens); assay: Inhibition of ALDH1 in human DU145 cells at 7.5 uM after 3 days; format: cell-based; conditions: DU-145; summary of the method: as §5
[20] = target: T2, Aldehyde dehydrogenase, dimeric NADP-preferring (Homo sapiens) (UniProt P30838); assay: Inhibition of ALDH3 in human DU145 cells at 2.5 uM after 3 days; format: cell-based; conditions: DU-145; summary of the method: as §5
T2 sequence (whole entry): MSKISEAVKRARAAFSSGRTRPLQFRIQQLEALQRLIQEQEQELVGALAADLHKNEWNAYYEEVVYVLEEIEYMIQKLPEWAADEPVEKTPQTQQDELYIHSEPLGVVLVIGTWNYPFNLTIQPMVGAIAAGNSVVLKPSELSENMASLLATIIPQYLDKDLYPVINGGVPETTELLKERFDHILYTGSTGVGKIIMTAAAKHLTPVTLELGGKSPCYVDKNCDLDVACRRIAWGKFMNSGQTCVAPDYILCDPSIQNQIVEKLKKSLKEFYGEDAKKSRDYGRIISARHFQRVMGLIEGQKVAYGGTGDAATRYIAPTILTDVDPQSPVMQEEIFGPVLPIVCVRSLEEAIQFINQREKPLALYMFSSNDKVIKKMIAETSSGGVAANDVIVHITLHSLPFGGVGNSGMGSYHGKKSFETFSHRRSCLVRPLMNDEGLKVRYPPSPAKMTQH

[21] = target: T2, Aldehyde dehydrogenase, dimeric NADP-preferring (Homo sapiens); assay: Inhibition of ALDH3 in human DU145 cells at 5 uM after 3 days; format: cell-based; conditions: DU-145; summary of the method: as §5
[22] = target: T2, Aldehyde dehydrogenase, dimeric NADP-preferring (Homo sapiens); assay: Inhibition of ALDH3 in human DU145 cells at 7.5 uM after 3 days; format: cell-based; conditions: DU-145; summary of the method: as §5
DU-145 [23] = assay: Decrease in redox potential in human DU145 cells at 10 uM after 3 days by flow cytometry; format: functional, cell-based
DU-145 [24] = assay: Induction of apoptosis in human DU145 cells assessed as apoptotic cells in flow cytometry region H1 at 10 uM after 3 days by flow cytometry
DU-145 [25] = assay: Induction of apoptosis in human DU145 cells assessed as apoptotic cells in flow cytometry region H3 at 10 uM after 3 days by flow cytometry

Compound: CSC(=O)C#CC(C)(C)N1Cc2ccccc2C1
IC50 (DU-145 [1]): 6.2 µM

Compound: CSC(=O)C#CC(C)(C)N1CCCCC1
IC50 (DU-145 [1]): 22 µM

Compound: CSC(=O)C#CC(C)(C)N1CCc2ccccc21
IC50 (DU-145 [1]): 7 µM

Compound: CSC(C#CC(C)(C)N1CCOCC1)=[N+](C)C
IC50 (DU-145 [1]): > 100 µM

Continued, in another order:

IC50 (DU-145 [1]): 7.2 µM
inhibition [17]: 15%
inhibition [18]: 40%
inhibition [19]: 78%
inhibition [20]: 40%
inhibition [21]: 62%
inhibition [22]: 100%
Compound: CSC(=O)C#CC(C)(C)N(C)C
IC50 [2]: 10 µM
IC50 (RH7777): 10 µM
IC50 (MRC5): 8 µM
IC50 [3]: 9.7 µM
IC50 [4]: 3000 nM
IC50 [5]: 3000 nM
inhibition at 2 µM (DU-145 [6]): 6%
inhibition at 5 µM (DU-145 [7]): 34%
inhibition at 10 µM (DU-145 [8]): 78%
inhibition at 72 h, 2 µM [9]: 6%
inhibition at 72 h, 5 µM [10]: 23%
inhibition at 72 h, 10 µM [11]: 60%
Activity (DU-145 [12]): 2.5
Activity (DU-145 [13]): 2.7
Activity [14]: 0.9
Activity [15]: 2.8
Activity (DU-145 [16]): Active
Activity (DU-145 [23]): Active
Activity (DU-145 [24]): Active
Activity (DU-145 [25]): Active

IC50 (DU-145 [1]): 12.5 µM
Compound: CSC(=O)C#CC(C)(C)N(C)c1ccccc1

IC50 (DU-145 [1]): 6.7 µM
Compound: CSC(=O)C#CC(C)(C)N1CCCC1

IC50 (DU-145 [1]): 54 µM
Compound: CSC(=O)C#CC(C)(C)N1CCSCC1
